The source made the active and inactive calls. No cut-off for these calls is given here.
Key:
[1] = biological target: T1, Melanocortin receptor 4 (Homo sapiens, UniProt P32245); assay: Displacement of [125I]NDP-MSH from human MC4 receptor expressed in HEK293 cells; assay type: cell-based
Procedure, shortened: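 HEK293 cells expressing human MC4R, radioligand competition binding with [125I]-NDP-MSH. Ki values are the average of two or more independent measurements.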

[2] = biological target: T1, Melanocortin receptor 4; assay: Agonist activity at human MC4 receptor expressed in CHO cells assessed as accumulation of cAMP production; assay type: functional, cell-based
Procedure, shortened: (§1)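 CHO cells transfected with human MC4R were stimulated by compound and accumulated cAMP was measured by ELISA. Intrinsic activity is expressed relative to α-MSH. Representative experiments were run 2–8 times.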

[3] = biological target: T1, Melanocortin receptor 4; assay: Intrinsic activity at human MC4 receptor expressed in CHO cells assessed as accumulation of cAMP production relative to alphaMSH; assay type: functional, cell-based; procedure, shortened: as §1
[4] = biological target: T1, Melanocortin receptor 4; assay: Antagonist activity at human MC4 receptor expressed in CHO cells assessed as inhibition of alpha-MSH-stimulated cAMP production; assay type: functional, cell-based
Procedure, shortened: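 CHO cells transfected with human MC4R were tested for dose-dependent inhibition of α-MSH-stimulated cAMP accumulation, measured by ELISA. IC50 was derived. Representative experiments were run 2–8 times.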

[5] = tested on: Rattus norvegicus; assay: Suppression of food intake in ip dosed DIO rat after 24 hrs relative to control; assay type: functional, organism-based
Procedure, shortened: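 Male DIO rats were food-deprived overnight and on the test day. They were dosed ip at 3, 10 or 30 mg/kg in sterile water, and food was returned 1 h later. Cumulative intake was measured at set intervals over 24 h and compared with vehicle-treated rats.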

[6] = tested on: Rattus norvegicus; assay: Reduction of body weight in po dosed DIO rat; assay type: functional, organism-based
Procedure, shortened: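 Male DIO rats, separate groups, dosed orally once daily 1 h before lights out for 7 days with vehicle, fenfluramine, or 3, 10 or 30 mg/kg test article. Body weight and spillage-corrected food intake were recorded daily and compared with vehicle-treated controls.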

[7] = tested on: Rattus norvegicus; assay: Suppression of food intake in DIO rat at 30 mg/kg, po relative to control; assay type: functional, organism-based; design: dose 30 mg/kg
Procedure, shortened: (§2)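 Male DIO rats in separate groups were dosed orally once daily, 1 h before lights out, for 7 days with vehicle, fenfluramine, or 3, 10 or 30 mg/kg compound. Food intake (corrected for spillage) and body weight were recorded daily. After 7 days, body composition was measured by EchoMRI and fasting glucose by glucometer, each relative to baseline. Significance was set at p < 0.05.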

[8] = tested on: Rattus norvegicus; assay: Effect on food intake in DIO rat assessed as inhibition of feeding at 3 mg/kg, po after 6 days; assay type: functional, organism-based; design: dose 3 mg/kg; procedure, shortened: as §2
[9] = tested on: Rattus norvegicus; assay: Reduction of body weight in DIO rat at 30 mg/kg, po after 2 days; assay type: functional, organism-based; design: dose 30 mg/kg; procedure, shortened: as §2
[10] = tested on: Rattus norvegicus; assay: Increase in fat loss in po dosed DIO rat after 7 days; assay type: functional, organism-based; procedure, shortened: as §2
[11] = tested on: Rattus norvegicus; assay: Decrease in fasting glucose level in DIO rat at 30 mg/kg, po after 7 days; assay type: functional, organism-based; design: dose 30 mg/kg; procedure, shortened: as §2
[12] = biological target: Melanocyte-stimulating hormone receptor (Homo sapiens, UniProt Q01726); settings: 10 uM
Melanocyte-stimulating hormone receptor, sequence (Q01726 whole entry, looked up): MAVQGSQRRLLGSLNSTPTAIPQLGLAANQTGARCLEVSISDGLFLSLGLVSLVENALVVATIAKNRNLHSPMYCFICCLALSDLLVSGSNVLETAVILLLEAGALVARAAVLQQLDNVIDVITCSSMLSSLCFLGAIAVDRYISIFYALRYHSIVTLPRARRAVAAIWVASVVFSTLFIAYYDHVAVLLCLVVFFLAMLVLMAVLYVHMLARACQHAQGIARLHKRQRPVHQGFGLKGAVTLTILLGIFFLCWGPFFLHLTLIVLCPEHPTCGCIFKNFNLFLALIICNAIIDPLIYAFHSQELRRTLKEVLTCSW

T1 sequence (P32245 whole entry): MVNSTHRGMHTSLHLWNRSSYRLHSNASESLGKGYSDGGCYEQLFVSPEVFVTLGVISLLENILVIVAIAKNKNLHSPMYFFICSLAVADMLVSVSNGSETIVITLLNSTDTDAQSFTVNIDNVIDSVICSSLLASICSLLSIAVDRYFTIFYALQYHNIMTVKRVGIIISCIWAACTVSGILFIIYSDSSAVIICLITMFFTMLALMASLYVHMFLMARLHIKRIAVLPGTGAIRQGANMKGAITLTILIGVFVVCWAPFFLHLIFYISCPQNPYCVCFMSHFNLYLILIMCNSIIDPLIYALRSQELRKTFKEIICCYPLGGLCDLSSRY

Row | SMILES | Ki [1] | Intrinsic activity [3] | also measured
1 | Cc1ccc(N2CCN(C(=O)[C@@H]3CNC[C@H]3c3ccc(Cl)cc3)CC2)c([C@@H](NC(=O)CCN(C)C)C(C)C)c1 | 7.2 nM | 72% | EC50 [2]: 79 nM
2 | CC(C)[C@H](NC(=O)CCN(C)C)c1cccc(F)c1N1CCN(C(=O)[C@@H]2CN(C(C)C)C[C@H]2c2ccc(C(F)(F)F)cc2F)CC1 | 61 nM | – | –
3 | CC(C)[C@H](NC(=O)CCN(C)C)c1cccc(F)c1N1CCN(C(=O)[C@@H]2CN(C(C)C)C[C@H]2c2ccc(Cl)cc2Cl)CC1 | 7.5 nM | 24% | IC50 [4]: 560 nM
4 | Cc1ccc(N2CCN(C(=O)[C@@H]3CN(C4CCOCC4)C[C@H]3c3ccc(Cl)cc3)CC2)c([C@@H](NC(=O)CCN(C)C)C(C)C)c1 (stereo in doubt; 13b) | – | 121% | –
5 | Cc1ccc(N2CCN(C(=O)[C@@H]3CN(C4CCOCC4)C[C@H]3c3ccc(Cl)cc3)CC2)c([C@@H](NC(=O)[C@@H](C)N)C(C)C)c1 | 7.3 nM | 56% | EC50 [2]: 17 nM
6 | CC(C)[C@H](NC(=O)CCN(C)C)c1cccc(F)c1N1CCN(C(=O)[C@@H]2CN(C(C)C)C[C@H]2c2cc(F)cc(F)c2)CC1 | 7800 nM | – | –
7 | CC(C)[C@H](NC(=O)CCN(C)C)c1cccc(F)c1N1CCN(C(=O)[C@@H]2CN(C(C)C)C[C@H]2c2ccc(F)c(F)c2)CC1 | 290 nM | – | –
8 | Cc1ccc(N2CCN(C(=O)[C@H]3CN(C(C)C)C[C@H]3c3ccc(Cl)cc3)CC2)c([C@@H](NC(=O)CCN(C)C)C(C)C)c1 | 90 nM | – | –
9 | Cc1ccc(N2CCN(C(=O)[C@@H]3CN(C4CCOCC4)C[C@H]3c3ccc(Cl)cc3)CC2)c([C@@H](NC(=O)[C@H](C)N)C(C)C)c1 | 1 nM | 38% | EC50 [2]: 5.2 nM
10 | Cc1ccc(N2CCN(C(=O)[C@@H]3CN(C4CCOCC4)C[C@H]3c3ccc(Cl)cc3)CC2)c([C@H](C(C)C)N(C)C)c1 | 5.3 nM | 35% | –
11 | CCC(=O)N1C[C@@H](C(=O)N2CCN(c3ccc(C)cc3[C@@H](NC(=O)CCN(C)C)C(C)C)CC2)[C@H](c2ccc(Cl)cc2)C1 | 4.6 nM | 129% | EC50 [2]: 27 nM
12 | CCNC(C)Cc1cccc(C(F)(F)F)c1 (stereo not drawn) | – | – | Activity [5]: Active; Activity [6]: Active
13 | Cc1ccc(N2CCN(C(=O)[C@@H]3CN(C4CCOCC4)C[C@H]3c3ccc(Cl)cc3)CC2)c([C@@H](NC(=O)CCN(C)C)C(C)C)c1 (stereo in doubt; 13b-1) | – | 122% | Activity [7]: Active; Activity [8]: Active; Activity [9]: Active; Activity [10]: Active; Activity [11]: Active; inhibition [12]: 38%
14 | COc1cccc([C@@H]2CN(C(C)C)C[C@H]2C(=O)N2CCN(c3c(F)cccc3[C@@H](NC(=O)CCN(C)C)C(C)C)CC2)c1 | 3700 nM | – | –
15 | CC(C)[C@H](NC(=O)CCN(C)C)c1cccc(F)c1N1CCN(C(=O)[C@@H]2CN(C(C)C)C[C@H]2c2cc(F)c(F)c(F)c2)CC1 | 250 nM | – | –

— ChEMBL document CHEMBL1143104, “Identification and characterization of pyrrolidine diastereoisomers as potent functional agonists and antagonists of the human melanocortin-4 receptor” (Bioorg Med Chem Lett, 2008)
